Results: ChEMBL document CHEMBL3259628, “Discovery of novel 2-((pyridin-3-yloxy)methyl)piperazines as α7 nicotinic acetylcholine receptor modulators for the treatment of inflammatory disorders” (J Med Chem, 2014)
Calls of active or inactive are those of the source. No cut-off for these calls is given here.

Columns and labels:
[1] = molecular target: Voltage-gated inwardly rectifying potassium channel KCNH2 (Homo sapiens, UniProt Q12809); assay: Inhibition of human ERG by whole-cell voltage clamp assay
[2] = Cmax in mouse at 5 mg/kg, po; assay type: ADME, organism-based; design: dose 5 mg/kg, route oral; conditions: in vivo
Mus musculus [3] = assay: (§1) Antiinflammatory activity against ovalbumin-induced allergic lung inflammation BALB/c mouse model assessed as reduction in neutrophils in brochoalveolar lavage fluid at 1 mg/kg, po bid administered on day 29 to 31 post ovalbumin challenge measured 8 hrs post last challenge relative to vehicle-treated control; assay type: functional; conditions: Bronchoalveolar lavage
Procedure, shortened: (§2)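 Balb/c mice sensitized with ovalbumin by IP injection on days 1 and 14, then challenged intranasally with 100 μg ovalbumin on days 29, 30 and 31. Compound in saline given orally starting 30 min before each challenge; groups of six mice. Sham groups were saline-sensitized and allergen-challenged. BAL taken 8 h after the last challenge, with differential cell counts on slides.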

Mus musculus [4] = assay: as §1, with “at 0.2” for “at 1”; assay type: functional, organism-based; design: dose 0.2 mg/kg; conditions: Bronchoalveolar lavage; procedure, shortened: as §2
[5] = Oral bioavailability in rat at 15 mg/kg; assay type: ADME, organism-based; conditions: in vivo
Mus musculus [6] = assay: as §1, with “at 5” for “at 1”; assay type: functional; conditions: Bronchoalveolar lavage; procedure, shortened: as §2
Cytochrome P450 2C19 = Cytochrome P450 2C19 (Homo sapiens, UniProt P33261); assay: Inhibition of CYP2C19 (unknown origin); assay type: ADME
Procedure, shortened: (§3)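 Each of five Cyp isoforms assayed with single probe substrates rather than a substrate cocktail. Run in duplicate at Cerep. IC50 lines come from a 5-concentration titration curve.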

[7] = Half life in mouse at 1 mg/kg, iv; assay type: ADME, organism-based; design: dose 1 mg/kg, route intravenous; conditions: in vivo
[8] = molecular target: Neuronal acetylcholine receptor subunit alpha-7 (Rattus norvegicus, UniProt Q05941); assay: Inhibition of biotinylated alpha-bungarotoxin binding to alpha7 nAChR in rat PC12 cells by FACS analysis; assay type: cell-based, PC-12
Procedure, shortened: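 Rat PC12 cells in binding buffer (PBS, 1.0% FBS, 0.02% sodium azide), 0.1% DMSO; biotinylated α-bungarotoxin 10 nM final, 1 h at room temperature; nonspecific binding defined with 1.5 μM unlabeled toxin. After washing, phycoerythrin-streptavidin 1.0 μg/mL final, 15 min in the dark; read by FACS. Screened at 10 and 1 μM, then eight-point 3-fold dilution IC50; mean of two or more experiments.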

Cytochrome P450 2C9 = Cytochrome P450 2C9 (Homo sapiens, UniProt P11712); assay: Inhibition of CYP2C9 (unknown origin); assay type: ADME; procedure, shortened: as §3
Mus musculus [9] = assay: as §1, with “in eosinophils” for “in neutrophils”, “at 5” for “at 1”; assay type: functional; procedure, shortened: as §2
Cytochrome P450 3A4 = Cytochrome P450 3A4 (Homo sapiens, UniProt P08684); assay: Inhibition of CYP3A4 (unknown origin); assay type: ADME; procedure, shortened: as §3
Mus musculus [10] = assay: as §1, with “in eosinophils” for “in neutrophils”, “at 0.2” for “at 1”; assay type: functional, organism-based; design: dose 0.2 mg/kg; procedure, shortened: as §2
[11] = Half life in mouse at 5 mg/kg, po; assay type: ADME, organism-based; design: dose 5 mg/kg, route oral; conditions: in vivo
Mus musculus [12] = assay: as §1, with “in total blood cells” for “in neutrophils”, “at 0.2” for “at 1”; assay type: functional, organism-based; design: dose 0.2 mg/kg; procedure, shortened: as §2
[13] = Ratio of drug uptake in brain to plasma in iv dosed mouse measured after 5 to 30 mins; assay type: ADME, organism-based; conditions: brain and plasma, read-out: BPR
Mus musculus [14] = assay: as §1, with “total blood cells” for “neutrophils”; assay type: functional; procedure, shortened: as §2
[15] = Clearance in rat at 1 mg/kg, iv; assay type: ADME, organism-based; design: dose 1 mg/kg, route intravenous; conditions: in vivo
[16] = Oral bioavailability in mouse at 5 mg/kg; assay type: ADME, organism-based; conditions: in vivo
[17] = Half life in rat at 15 mg/kg, po; assay type: ADME, organism-based; design: dose 15 mg/kg, route oral; conditions: in vivo
Mus musculus [18] = assay: as §1, with “at 30” for “at 1”; assay type: functional, organism-based; design: dose 30 mg/kg; conditions: Bronchoalveolar lavage; procedure, shortened: as §2
Cytochrome P450 2D6 = Cytochrome P450 2D6 (Homo sapiens, UniProt P10635); assay: Inhibition of CYP2D6 (unknown origin); assay type: ADME; procedure, shortened: as §3
Mus musculus [19] = assay: as §1, with “eosinophils” for “neutrophils”; assay type: functional; procedure, shortened: as §2
[20] = molecular target: T1, Neuronal acetylcholine receptor; alpha4/beta2 (Homo sapiens, UniProt P17787+P43681); assay: Inhibition of human alpha4beta2 nAChR at 10 uM by binding assay
Mus musculus [21] = assay: as §1, with “in total blood cells” for “in neutrophils”, “at 30” for “at 1”; assay type: functional, organism-based; design: dose 30 mg/kg; procedure, shortened: as §2
Cytochrome P450 1A2 = Cytochrome P450 1A2 (Homo sapiens, UniProt P05177); assay: Inhibition of CYP1A2 (unknown origin); assay type: ADME; procedure, shortened: as §3
Rattus norvegicus = species on record: Rattus norvegicus; assay: Inhibition of rat sodium channel site 2 at 10 uM
Procedure, shortened: (§4)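 Receptor, ion channel and transporter binding panel run at Cerep in duplicate. Percent inhibition measured at 10 μM compound.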

[22] = molecular target: Histamine H3 receptor (Homo sapiens) (UniProt Q9Y5N1); assay: Inhibition of human histamine H3 receptor at 10 uM; procedure, shortened: as §4
[23] = Cmax in rat at 15 mg/kg, po; assay type: ADME, organism-based; design: dose 15 mg/kg, route oral; conditions: in vivo
[24] = Clearance in mouse at 1 mg/kg, iv; assay type: ADME, organism-based; design: dose 1 mg/kg, route intravenous; conditions: in vivo
Mus musculus [25] = assay: as §1, with “in eosinophils” for “in neutrophils”, “at 30” for “at 1”; assay type: functional, organism-based; design: dose 30 mg/kg; procedure, shortened: as §2
Mus musculus [26] = assay: as §1, with “in total blood cells” for “in neutrophils”, “at 5” for “at 1”; assay type: functional; procedure, shortened: as §2
[27] = Half life in rat at 1 mg/kg, iv; assay type: ADME, organism-based; design: dose 1 mg/kg, route intravenous; conditions: in vivo
[28] = molecular target: T1, Neuronal acetylcholine receptor; alpha4/beta2; assay: Agonist activity at alpha4beta2 nAChR (unknown origin)

Chain of Cytochrome P450 2D6 (P10635 whole entry): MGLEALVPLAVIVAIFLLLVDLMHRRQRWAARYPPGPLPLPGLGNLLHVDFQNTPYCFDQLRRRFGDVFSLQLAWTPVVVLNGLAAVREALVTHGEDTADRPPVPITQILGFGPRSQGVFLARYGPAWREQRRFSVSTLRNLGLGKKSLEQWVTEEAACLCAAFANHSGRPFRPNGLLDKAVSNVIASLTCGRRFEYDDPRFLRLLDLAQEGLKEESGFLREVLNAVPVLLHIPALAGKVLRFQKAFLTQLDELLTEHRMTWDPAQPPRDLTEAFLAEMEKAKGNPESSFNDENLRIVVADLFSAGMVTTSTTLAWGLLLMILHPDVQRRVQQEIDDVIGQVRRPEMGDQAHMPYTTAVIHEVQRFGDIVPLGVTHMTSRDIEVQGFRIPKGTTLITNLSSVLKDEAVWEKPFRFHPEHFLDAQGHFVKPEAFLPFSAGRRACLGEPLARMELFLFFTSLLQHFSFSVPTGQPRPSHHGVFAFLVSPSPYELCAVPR
Chain of Voltage-gated inwardly rectifying potassium channel KCNH2 (Q12809 whole entry): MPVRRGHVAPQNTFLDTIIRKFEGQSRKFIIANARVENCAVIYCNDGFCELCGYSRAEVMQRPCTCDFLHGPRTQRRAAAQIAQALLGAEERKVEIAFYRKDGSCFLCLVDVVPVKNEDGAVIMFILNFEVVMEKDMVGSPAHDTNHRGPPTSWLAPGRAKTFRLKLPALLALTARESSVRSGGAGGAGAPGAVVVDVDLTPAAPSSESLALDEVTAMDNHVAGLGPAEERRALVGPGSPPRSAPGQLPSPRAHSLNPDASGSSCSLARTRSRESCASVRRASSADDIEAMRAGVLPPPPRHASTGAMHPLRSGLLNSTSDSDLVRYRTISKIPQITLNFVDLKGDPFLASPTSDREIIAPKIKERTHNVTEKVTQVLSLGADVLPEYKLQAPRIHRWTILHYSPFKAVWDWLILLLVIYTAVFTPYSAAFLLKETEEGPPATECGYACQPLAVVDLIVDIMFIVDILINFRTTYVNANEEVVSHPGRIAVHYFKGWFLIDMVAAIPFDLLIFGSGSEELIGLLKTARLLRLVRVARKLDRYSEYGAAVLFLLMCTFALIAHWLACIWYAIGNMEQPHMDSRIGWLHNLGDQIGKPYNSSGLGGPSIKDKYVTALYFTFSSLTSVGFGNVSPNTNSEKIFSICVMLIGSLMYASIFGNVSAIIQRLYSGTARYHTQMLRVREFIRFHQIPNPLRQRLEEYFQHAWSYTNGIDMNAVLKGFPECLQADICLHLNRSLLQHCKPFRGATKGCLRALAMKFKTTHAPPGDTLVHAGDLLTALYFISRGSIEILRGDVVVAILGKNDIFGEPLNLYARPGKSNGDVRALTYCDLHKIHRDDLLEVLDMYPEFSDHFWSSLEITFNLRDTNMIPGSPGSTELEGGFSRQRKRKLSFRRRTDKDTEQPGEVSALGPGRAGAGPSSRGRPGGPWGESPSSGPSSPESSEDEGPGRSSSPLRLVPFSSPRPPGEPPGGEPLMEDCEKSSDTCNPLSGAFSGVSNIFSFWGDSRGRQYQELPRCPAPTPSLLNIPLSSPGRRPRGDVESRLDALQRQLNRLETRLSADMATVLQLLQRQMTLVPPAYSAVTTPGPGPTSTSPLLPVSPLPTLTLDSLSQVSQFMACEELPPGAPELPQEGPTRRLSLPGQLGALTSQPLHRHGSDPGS
Chain of Neuronal acetylcholine receptor subunit alpha-7 (Q05941 whole entry): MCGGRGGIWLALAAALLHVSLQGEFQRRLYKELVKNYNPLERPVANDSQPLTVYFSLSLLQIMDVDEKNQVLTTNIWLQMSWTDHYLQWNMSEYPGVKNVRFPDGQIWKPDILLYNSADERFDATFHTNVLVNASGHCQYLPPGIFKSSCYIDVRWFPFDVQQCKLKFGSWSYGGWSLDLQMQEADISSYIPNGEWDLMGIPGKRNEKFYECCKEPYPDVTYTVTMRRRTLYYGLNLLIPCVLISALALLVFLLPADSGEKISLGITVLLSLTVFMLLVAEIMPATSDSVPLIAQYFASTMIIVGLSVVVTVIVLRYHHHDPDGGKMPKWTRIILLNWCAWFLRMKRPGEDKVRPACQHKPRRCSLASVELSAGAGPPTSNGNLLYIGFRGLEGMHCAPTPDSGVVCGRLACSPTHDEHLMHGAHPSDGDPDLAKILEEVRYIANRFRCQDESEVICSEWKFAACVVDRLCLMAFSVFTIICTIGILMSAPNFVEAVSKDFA
T1 sequence (P17787 whole entry): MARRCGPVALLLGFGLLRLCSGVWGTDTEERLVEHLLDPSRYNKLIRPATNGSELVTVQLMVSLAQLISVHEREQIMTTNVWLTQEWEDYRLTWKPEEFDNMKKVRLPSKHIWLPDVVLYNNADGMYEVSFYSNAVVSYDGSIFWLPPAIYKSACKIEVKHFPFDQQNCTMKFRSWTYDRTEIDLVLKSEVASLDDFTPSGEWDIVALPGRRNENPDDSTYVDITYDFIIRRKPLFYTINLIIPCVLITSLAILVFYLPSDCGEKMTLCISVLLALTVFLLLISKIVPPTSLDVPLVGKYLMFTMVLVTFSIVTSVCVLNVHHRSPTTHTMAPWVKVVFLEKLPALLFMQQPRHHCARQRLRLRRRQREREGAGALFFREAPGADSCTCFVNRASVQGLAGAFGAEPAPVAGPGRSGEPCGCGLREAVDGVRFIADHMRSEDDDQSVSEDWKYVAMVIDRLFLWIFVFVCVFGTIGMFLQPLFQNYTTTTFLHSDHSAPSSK
T1 sequence (P43681 whole entry): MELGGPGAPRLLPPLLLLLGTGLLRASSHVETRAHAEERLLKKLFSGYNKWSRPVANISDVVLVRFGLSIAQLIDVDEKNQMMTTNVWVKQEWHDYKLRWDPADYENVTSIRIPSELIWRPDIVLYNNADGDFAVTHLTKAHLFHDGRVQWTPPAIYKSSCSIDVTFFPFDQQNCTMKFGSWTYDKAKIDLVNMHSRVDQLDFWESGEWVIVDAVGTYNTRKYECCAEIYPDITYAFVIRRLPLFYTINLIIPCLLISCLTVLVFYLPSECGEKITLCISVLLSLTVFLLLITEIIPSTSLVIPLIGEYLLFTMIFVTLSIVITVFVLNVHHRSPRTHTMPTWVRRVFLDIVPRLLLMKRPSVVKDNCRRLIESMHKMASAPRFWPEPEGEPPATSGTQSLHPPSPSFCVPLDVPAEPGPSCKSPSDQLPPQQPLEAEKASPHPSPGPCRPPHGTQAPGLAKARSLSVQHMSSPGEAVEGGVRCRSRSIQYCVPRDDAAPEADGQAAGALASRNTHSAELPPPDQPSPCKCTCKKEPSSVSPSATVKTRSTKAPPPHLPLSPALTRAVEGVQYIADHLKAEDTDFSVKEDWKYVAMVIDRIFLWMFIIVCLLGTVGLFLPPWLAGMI
Chain of Cytochrome P450 2C19 (P33261 whole entry, canonical isoform): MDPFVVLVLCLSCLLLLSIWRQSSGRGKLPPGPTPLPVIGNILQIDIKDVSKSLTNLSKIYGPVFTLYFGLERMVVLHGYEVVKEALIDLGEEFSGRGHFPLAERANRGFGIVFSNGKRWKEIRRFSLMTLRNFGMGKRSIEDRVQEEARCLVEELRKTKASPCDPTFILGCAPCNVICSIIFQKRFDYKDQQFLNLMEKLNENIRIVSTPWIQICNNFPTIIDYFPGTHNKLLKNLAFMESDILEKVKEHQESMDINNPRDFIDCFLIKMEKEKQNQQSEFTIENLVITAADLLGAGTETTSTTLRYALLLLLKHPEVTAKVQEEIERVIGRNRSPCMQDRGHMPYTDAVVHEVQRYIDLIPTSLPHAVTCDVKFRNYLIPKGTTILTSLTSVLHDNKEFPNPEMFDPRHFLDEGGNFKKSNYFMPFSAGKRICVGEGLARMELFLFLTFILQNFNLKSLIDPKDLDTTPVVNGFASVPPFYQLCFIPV
Chain of Cytochrome P450 2C9 (P11712 whole entry): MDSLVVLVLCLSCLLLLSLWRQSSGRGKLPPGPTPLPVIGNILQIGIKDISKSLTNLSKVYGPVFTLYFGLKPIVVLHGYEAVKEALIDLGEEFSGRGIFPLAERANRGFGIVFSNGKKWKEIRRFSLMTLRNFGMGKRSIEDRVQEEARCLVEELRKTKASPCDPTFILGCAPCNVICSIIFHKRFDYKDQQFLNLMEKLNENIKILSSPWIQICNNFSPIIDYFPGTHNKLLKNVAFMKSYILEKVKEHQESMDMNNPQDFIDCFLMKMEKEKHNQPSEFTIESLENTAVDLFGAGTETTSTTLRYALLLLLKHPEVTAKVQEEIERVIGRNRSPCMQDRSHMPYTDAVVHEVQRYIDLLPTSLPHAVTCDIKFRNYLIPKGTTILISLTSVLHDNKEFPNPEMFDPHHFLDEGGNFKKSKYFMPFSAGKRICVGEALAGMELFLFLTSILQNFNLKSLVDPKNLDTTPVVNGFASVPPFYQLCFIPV
Chain of Cytochrome P450 3A4 (P08684 whole entry): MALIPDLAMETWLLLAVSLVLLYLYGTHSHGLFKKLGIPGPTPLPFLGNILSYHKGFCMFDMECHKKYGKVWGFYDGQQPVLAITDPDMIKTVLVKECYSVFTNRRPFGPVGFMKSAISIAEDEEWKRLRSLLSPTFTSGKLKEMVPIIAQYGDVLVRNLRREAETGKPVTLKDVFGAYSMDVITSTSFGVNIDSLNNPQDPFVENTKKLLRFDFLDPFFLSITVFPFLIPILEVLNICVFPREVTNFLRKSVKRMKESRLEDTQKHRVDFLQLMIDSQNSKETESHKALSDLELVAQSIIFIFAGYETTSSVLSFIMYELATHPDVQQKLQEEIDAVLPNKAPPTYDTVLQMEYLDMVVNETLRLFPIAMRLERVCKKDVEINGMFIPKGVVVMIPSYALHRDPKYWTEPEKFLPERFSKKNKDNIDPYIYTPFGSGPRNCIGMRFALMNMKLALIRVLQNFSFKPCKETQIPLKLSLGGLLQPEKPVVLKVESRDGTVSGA

## COc1ccc(NC(=O)N2CCNC[C@@H]2COc2cccnc2)cc1.Cl
[1]
  IC50: 31 µM
[2]
  Cmax: 950 nM
Mus musculus [3]
  inhibition in vivo at 1 mg/kg: 61%
Mus musculus [4]
  inhibition: inactive
[5]
  bioavailability: 89%
Mus musculus [6]
  inhibition in vivo at 5 mg/kg: 70%
Cytochrome P450 2C19
  IC50: > 100 µM
[7]
  half-life: 0.65 h
[8]
  IC50: 0.019 µM
Cytochrome P450 2C9
  IC50: > 100 µM
Mus musculus [9]
  inhibition in vivo at 5 mg/kg: 74%
Cytochrome P450 3A4
  IC50: > 100 µM
Mus musculus [10]
  inhibition: inactive
[11]
  half-life: 1.73 h
Mus musculus [12]
  inhibition: inactive
[13]
  Kp: ≤ 0.06
Mus musculus [14]
  inhibition in vivo at 1 mg/kg: 53%
[15]
  clearance: 86 mL/min/kg
[16]
  bioavailability: 76%
[17]
  half-life: 2.35 h
Mus musculus [18]
  inhibition: inactive
Cytochrome P450 2D6
  IC50: > 100 µM
Mus musculus [19]
  inhibition in vivo at 1 mg/kg: 48%
[20]
  inhibition: 10%
Mus musculus [21]
  inhibition: inactive
Cytochrome P450 1A2
  IC50: > 100 µM
Rattus norvegicus
  inhibition: 48%
[22]
  inhibition: 86%
[23]
  Cmax: 751 ng/mL
[24]
  clearance: 103 mL/min/kg
Mus musculus [25]
  inhibition: inactive
Mus musculus [26]
  inhibition in vivo at 5 mg/kg: 63%
[27]
  half-life: 1.22 h

## c1cncc(OC[C@@H]2CCN2)c1
[28]
  Ki: 52 pM
